The text below walks through data of ChEMBL document CHEMBL4312032, “Design and synthesis of α-phenoxy-N-sulfonylphenyl acetamides as Trypanosoma brucei Leucyl-tRNA synthetase inhibitors” (Eur J Med Chem, 2020).

Structures are written as SMILES. Active and inactive are the calls of the source. No cut-off for these calls is given here.

A short description of assay [1]: Inhibition of Trypanosoma brucei LeuRS expressed in Escherichia coli BL21 (DE3)-RIPL cells assessed as decrease in [14C]-Leucine tRNA synthesis incubated for 20 mins in presence of [14C]leucine followed by incubation with ATP for 15 mins by liquid scintillation counting method. A digest of the protocol: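 T. brucei LeuRS was expressed in E. coli BL21(DE3)-RIPL. Reactions held 50 mM HEPES-KOH pH 7.8, 5 mM MgCl₂, 45 mM KCl, 1 mM DTT, 0.02% BSA, 0.4 mg/mL tRNA and [¹⁴C]leucine. They were preincubated 20 min at 37 °C without ATP, then run 15 min after adding 4 mM ATP. Three aliquots were spotted on filter paper and averaged for IC50.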

Another assay concerns Trypanosoma brucei. The assay is described as follows: Potency index, ratio of IC50 of 2-(4-bromo-2-chlorophenoxy)-N-(4-sulfamoylphenylcarbamothioyl)acetamide to IC50 of compound for inhibition of Trypanosoma brucei LeuRS expressed in Escherichia coli BL21 (DE3)-RIPL cells in presence of [14C]leucine incubated for 20 mins followed by incubation with ATP for 15 mins by liquid scintillation counting method.

Assay [2] has as its system Trypanosoma brucei brucei. Description: Antitrypanosomal activity against bloodstream form of Trypanosoma brucei brucei 221 assessed as parasite growth inhibition incubated for 72 hrs by resazurin staining based assay. It counts as functional, organism-based. The following applies: Trypanosoma brucei, 221, 72 h. In outline:
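Bloodstream-form T. b. brucei 221 kept in log phase in HMI-11 at 37 °C, 5% CO2, and seeded from a 2×10⁵/mL (2-fold) suspension. Compounds were serially diluted in DMSO and tested in triplicate for 72 h. Resazurin was then added for 5 h more. Fluorescence was read at ex 544/em 590 nm.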
Background: Resazurin is reduced to fluorescent resorufin, in cell work by metabolically active cells.

Assay [3] relates to Trypanosoma brucei brucei. Description: Antitrypanosomal activity against bloodstream form of Trypanosoma brucei brucei 221 assessed as parasite growth inhibition at 22 uM incubated for 72 hrs by resazurin staining based assay. It counts as functional, organism-based.

For `O=C(COc1ccc(Br)cc1Cl)Nc1ccc(S(=O)(=O)NC(=O)[C@H](Cc2ccccc2)NC(=O)OCc2ccccc2)cc1`, the IC50 (commonly the midpoint of a concentration-inhibition curve) in assay [1] came out at 116 µM.
Still for that read-out and setting: the value for `N[C@@H](CCC(=O)O)C(=O)NS(=O)(=O)c1ccc(NC(=O)COc2ccc(Br)cc2Cl)cc1` was 428 µM; that for `NS(=O)(=O)c1ccc(NC(=S)NC(=O)COc2ccc(Br)cc2Cl)cc1` was 174 µM.
Still for that read-out and setting: the same measure for `CC(C)C[C@H](N)C(=O)NS(=O)(=O)c1cccc(NC(=O)COc2ccccc2Cl)c1`: 5.69 µM; for `NC(=O)CC[C@H](N)C(=O)NS(=O)(=O)c1ccc(NC(=O)COc2ccc(Br)cc2Cl)cc1`: 285 µM; for `O=C(COc1ccc(Br)cc1Cl)Nc1ccc(S(=O)(=O)NC(=O)c2ccco2)cc1`: 251 µM.
Take `CC[C@H](C)[C@H](N)C(=O)NS(=O)(=O)c1ccc(NC(=O)COc2ccc(Br)cc2Cl)cc1`: the IC50 in assay [1] was > 1000 µM.
As to `CC(C)(C)OC(=O)N[C@@H](CCC(N)=O)C(=O)NS(=O)(=O)c1ccc(NC(=O)COc2ccc(Br)cc2Cl)cc1`, the IC50 in assay [1] is 685 µM.
For `COc1cccc(OCC(=O)Nc2cccc(S(=O)(=O)NC(=O)[C@@H](N)CC(C)C)c2)c1`, the IC50 in assay [1] is 2.68 µM.
Take `CC(C)C[C@H](N)C(=O)NS(=O)(=O)c1cccc(NC(=O)COc2cccc(-c3ccccc3)c2)c1`: in the assay on Trypanosoma brucei, the Ratio IC50 is 250. Moreover, the IC50 in assay [1] was 0.7 µM.
As for `CC(C)(C)OC(=O)N[C@@H](CCC(=O)OCc1ccccc1)C(=O)NS(=O)(=O)c1ccc(NC(=O)COc2ccc(Br)cc2Cl)cc1`, in assay [1], the IC50 was found to be 98 µM.
For `CC(C)C[C@H](N)C(=O)NS(=O)(=O)c1cccc(NC(=O)COc2ccc([N+](=O)[O-])cc2)c1`, in assay [1], the IC50 turned out to be 6.81 µM.
`CC(C)C[C@H](NC(=O)OC(C)(C)C)C(=O)NS(=O)(=O)c1ccc(NC(=O)COc2ccc(Br)cc2Cl)cc1`: the IC50 in assay [1] turned out to be 404 µM.
Take `CC[C@H](C)[C@H](NC(=O)OC(C)(C)C)C(=O)NS(=O)(=O)c1ccc(NC(=O)COc2ccc(Br)cc2Cl)cc1`: in assay [1], the concentration for half-maximal inhibition (IC50) turned out to be 346 µM.
`CC(C)C[C@H](N)C(=O)NS(=O)(=O)c1cccc(NC(=O)COc2ccc(-c3ccccc3)cc2)c1`: the IC50 was 33.3 µM in assay [2] and 7.28 µM in assay [1]. The inhibition entry in assay [3] is “Active”.
For `CC(C)C[C@H](N)C(=O)NS(=O)(=O)c1cccc(NC(=O)COc2ccccc2)c1`, the IC50 in assay [1] was found to be 5.51 µM.
Consider `CC(C)C[C@H](N)C(=O)NS(=O)(=O)c1ccc(NC(=O)COc2ccc(Br)cc2Cl)cc1`, for which the Ratio IC50 in the assay with Trypanosoma brucei turned out to be 5. In addition, the IC50 in assay [1] came out at 38.4 µM.
Regarding `NS(=O)(=O)c1ccc(NC(=O)COc2ccc(Br)cc2Cl)cc1`, in assay [1], the 50% inhibitory concentration (IC50) worked out at 191 µM.
In the case of `N[C@@H](Cc1ccccc1)C(=O)NS(=O)(=O)c1ccc(NC(=O)COc2ccc(Br)cc2Cl)cc1`, the IC50 in assay [1] was > 1000 µM.
Still for that read-out and setting: the same measure for `COc1ccc(OCC(=O)Nc2cccc(S(=O)(=O)NC(=O)[C@@H](N)CC(C)C)c2)cc1`: 3.58 µM.
Still for that read-out and setting: the value for `CCOC(=O)CC[C@H](N)C(=O)NS(=O)(=O)c1ccc(NC(=O)COc2ccc(Br)cc2Cl)cc1` was > 1000 µM.
The same measure, in the same setting: the same measure for `CC(C)C[C@H](NC(=O)OCc1ccccc1)C(=O)NS(=O)(=O)c1ccc(NC(=O)COc2ccc(Br)cc2Cl)cc1`: 110 µM; for `CC(C)(C)OC(=O)N[C@@H](Cc1ccccc1)C(=O)NS(=O)(=O)c1ccc(NC(=O)COc2ccc(Br)cc2Cl)cc1`: 281 µM.
